In ChEMBL document CHEMBL1125623, “Tetrahydropyridyloxadiazoles: semirigid muscarinic ligands” (J Med Chem, 1991):

Experiments:
[1] = target: T1, Muscarinic acetylcholine receptor (Rattus norvegicus) (UniProt P08482+P08483+P08485+P08911+P10980)
[2] = pKa value was determined; type: physicochemical
Outline: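 Determined by autotitration with a pH meter and autoburette; mean of two or more independent measurements.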

[3] = target: T1, Muscarinic acetylcholine receptor (Rattus norvegicus); remark: listed apart in the source
[4] = target: T1, Muscarinic acetylcholine receptor (Rattus norvegicus); assay: Apparent binding affinity against rat cortical Muscarinic acetylcholine receptor by the displacement of [3H]N-methylscopolamine; type: protein assay
Outline: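 Membranes from cortex of male Sprague-Dawley rats (250–300 g), resuspended in 20 mM HEPES Krebs' buffer pH 7.4. Displacement of 0.1 nM [3H]-N-methylscopolamine; 60 min incubation at 30 °C, ended by filtration. Apparent affinity constant corrected for radioligand occupancy, given in micromolar; geometric mean of at least three independent experiments on separate occasions.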

[5] = Ratio of apparent binding affinities of NMS and Oxo-M
[6] = target: T1, Muscarinic acetylcholine receptor (Rattus norvegicus); assay: Apparent binding affinity against rat cortical Muscarinic acetylcholine receptor by the displacement of [3H]oxotremorine-M; type: protein assay
Outline: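 Rat brain membranes from male Sprague-Dawley rats (250–300 g), resuspended in 20 mM HEPES buffer pH 7.4. Displacement curves use 3.0 nM [3H]oxotremorine-M; incubation 40 min at 30 °C, stopped by filtration through polyethyleneimine-presoaked filters.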

`FCCc1noc(C2=CCCNC2)n1` showed a K app [1] of 5.7 µM, a pKa [2] of 8.29 and a K app [3] of 0.021 µM.

`CN1CCC=C(c2nc(N(C)C)no2)C1` gave a K app [1] of 2.5 µM, a pKa [2] of 7.24 and a K app [3] of 0.12 µM.

Work on `CN(C)c1noc(C2=CCCNC2)n1` yielded a K app [1] of 3.5 µM, a pKa [2] of 8.58 and a K app [3] of 0.082 µM.

For `Cc1noc(C2=CCC(C)NC2)n1` (stereo not given), the K app [4] was 16 µM, the pKa [2] was 8.2 and the Ratio [5] was 130. The K app [6] was 0.12 µM.

Work on `COC(=O)C1=CCCNC1` yielded a K app [1] of 23 µM and a K app [3] of 0.012 µM.

Work on `C=Cc1noc(C2=CCCNC2)n1` yielded a K app [1] of 2.5 µM, a pKa [2] of 8.23 and a K app [3] of 0.035 µM.

For `OCCc1noc(C2=CCCNC2)n1`, the K app [1] was 13 µM and the K app [3] was 0.23 µM.

With `Cc1noc(C2=CCCN(C)C2)n1` the pKa [2] was 7.16.

With `Cc1noc(C2=CCCNC2)n1` the K app [1] was 2.3 µM, the pKa [2] was 8.24 and the K app [3] was 0.0031 µM.

`Cc1noc(C2=CCC(C)N(C)C2)n1` (stereo not given) gave a K app [1] of 2.4 µM, a pKa [2] of 7.35 and a K app [3] of 0.061 µM.

`Nc1noc(C2=CCCNC2)n1` gave a pKa [2] of 8.25.

`CCc1noc(C2=CCCNC2)n1` gave a K app [1] of 4.3 µM and a K app [3] of 0.0074 µM.

`Cc1noc(C2=CC(C)CNC2)n1` (stereo not given) gave a K app [1] of 2.7 µM, a pKa [2] of 8.17 and a K app [3] of 0.037 µM.

In the case of `Cc1noc(C2=CC(C)CN(C)C2)n1` (stereo not given), the K app [1] is reported as 15 µM, the pKa [2] is reported as 7.34 and the K app [3] is reported as 0.87 µM.

In the case of `OCc1noc(C2=CCCNC2)n1`, the K app [1] is reported as 34 µM and the K app [3] is reported as 0.11 µM.

`CCC1C=C(c2nc(C)no2)CNC1` (stereo not given) gave a K app [1] of 25 µM and a K app [3] of 0.97 µM.
